Results reported in ChEMBL document CHEMBL5724801, “EUbOPEN Chemogenomics Library - Multiplex” (2024).
Values joined by “and” are separate entries in the source; they are usually repeats but may differ in a detail not shown here. Equal entries are not always repeated.

Tested on: HEK-293T
Test: Multiplex assay against HEK293T
Assay type: toxicity, cell-based
Settings: human
Outline: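 Phenotypes for tubulin, mitochondrial mass and membrane permeability are expressed as per cents of healthy-nucleus cells. Cells were stained live at seeding with Hoechst33342, BioTracker Green Microtubule Cytoskeleton Dye, MitoTracker Red and Annexin V Alexa Fluor 680, then imaged after compound addition on a CQ1 microscope at 37°C and 5% CO2. Machine-learning gating in CellPathfinder separated Hoechst high-intensity objects from normal cells, divided normal cells by nuclear state (healthy, pyknosed, fragmented) and divided pyknosed cells into mitotic or apoptotic.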

[1] = 12 h, 1 µM, compound concentration 1 uM
[2] = 12 h, 10 µM, compound concentration 10 uM
[3] = 24 h, 1 µM, compound concentration 1 uM
[4] = 24 h, 10 µM, compound concentration 10 uM
[5] = 48 h, 1 µM, compound concentration 1 uM
[6] = 48 h, 10 µM, compound concentration 10 uM

COCCNc1cc(NC(=O)N2CCCc3cc(CN4CCOCC4=O)c(C=O)nc32)ncc1C#N
Population Apoptotic (%) [1]: 8.39% and 10.83%
Population Fragmented Nuclei (%) [1]: 1.89% and 2%
Population Hoechst High Intensity Objects (%) [1]: 0% and 0.66%
Population Membrane Permeable-Phenotype (%) [1]: 0.45% and 0%
Population Mitochondria Different-Phenotype (%) [1]: 40% and 29.63%
Population Mitotic Cells (%) [1]: 91.61% and 89.17%
Population Normal (%) [1]: 100% and 99.34%
Population Pyknosed Nuclei (%) [1]: 38.65% and 80%
Total Cell Count [1]: 370 and 151
Population Apoptotic (%) [2]: 13.28% and 9.24%
Population Fragmented Nuclei (%) [2]: 3.21% and 5.33%
Population Hoechst High Intensity Objects (%) [2]: 0.71% and 0%
Population Membrane Permeable-Phenotype (%) [2]: 0.7% and 4.35%
Population Mitochondria Different-Phenotype (%) [2]: 34.27% and 17.39%
Population Mitotic Cells (%) [2]: 86.72% and 90.76%
Population Normal (%) [2]: 99.29% and 100%
Population Pyknosed Nuclei (%) [2]: 45.71% and 79.33%
Population Tubulin-Different-Phenotype (%) [2]: 22.38% and 30.43%
Total Cell Count [2]: 282 and 150
Population Apoptotic (%) [3]: 12.59% and 11.28%
Population Fragmented Nuclei (%) [3]: 1.33% and 4.05%
Population Hoechst High Intensity Objects (%) [3]: 0%
Population Membrane Permeable-Phenotype (%) [3]: 1.6% and 0%
Population Mitochondria Different-Phenotype (%) [3]: 19.15% and 9.09%
Population Mitotic Cells (%) [3]: 87.41% and 88.72%
Population Normal (%) [3]: 100%
Population Pyknosed Nuclei (%) [3]: 27.19% and 76.88%
Population Apoptotic (%) [4]: 27.05% and 20.97%
Population Fragmented Nuclei (%) [4]: 2.91% and 3.95%
Population Healthy Nuclei (%) [4]: 67.48% and 25.99%
Population Hoechst High Intensity Objects (%) [4]: 0.24% and 0%
Population Membrane Permeable-Phenotype (%) [4]: 1.44% and 0%
Population Mitochondria Different-Phenotype (%) [4]: 24.82% and 19.57%
Population Mitotic Cells (%) [4]: 72.95% and 79.03%
Population Normal (%) [4]: 99.76% and 100%
Population Pyknosed Nuclei (%) [4]: 29.61% and 70.06%
Population Tubulin-Different-Phenotype (%) [4]: 39.21% and 21.74%
Total Cell Count [4]: 413 and 177
Population Apoptotic (%) [5]: 7.19% and 11.39%
Population Fragmented Nuclei (%) [5]: 2.68% and 2.4%
Population Healthy Nuclei (%) [5]: 85.58% and 59.62%
Population Hoechst High Intensity Objects (%) [5]: 0%
Population Membrane Permeable-Phenotype (%) [5]: 6% and 3.23%
Population Mitochondria Different-Phenotype (%) [5]: 14.96% and 30.65%
Population Mitotic Cells (%) [5]: 92.81% and 88.61%
Population Normal (%) [5]: 100%
Population Apoptotic (%) [6]: 11.67% and 18.75%
Population Fragmented Nuclei (%) [6]: 2.84% and 5.15%
Population Healthy Nuclei (%) [6]: 81.65% and 53.65%
Population Hoechst High Intensity Objects (%) [6]: 0%
Population Membrane Permeable-Phenotype (%) [6]: 4.91% and 4%
Population Mitochondria Different-Phenotype (%) [6]: 35.13% and 34.4%
Population Mitotic Cells (%) [6]: 88.33% and 81.25%
Population Normal (%) [6]: 100%
Population Pyknosed Nuclei (%) [6]: 15.5% and 41.2%

O=C1COc2nccc(-c3ccccc3F)c2CN1Cc1cc(C(F)(F)F)cc(C(F)(F)F)c1
Population Apoptotic (%) [1]: 31% and 51%
Population Fragmented Nuclei (%) [1]: 8% and 4%
Population Healthy Nuclei (%) [1]: 80% and 83%
Population Hoechst High Intensity Objects (%) [1]: 5% and 10%
Population Membrane Permeable-Phenotype (%) [1]: 0%
Population Mitochondria Different-Phenotype (%) [1]: 41% and 67%
Population Mitotic Cells (%) [1]: 68% and 48%
Population Normal (%) [1]: 94% and 89%
Population Pyknosed Nuclei (%) [1]: 10% and 11%
Population Tubulin-Different-Phenotype (%) [1]: 27% and 20%
Total Cell Count [1]: 397 and 333
Population Apoptotic (%) [2]: 38% and 57%
Population Fragmented Nuclei (%) [2]: 10% and 8%
Population Healthy Nuclei (%) [2]: 76% and 79%
Population Hoechst High Intensity Objects (%) [2]: 9% and 5%
Population Membrane Permeable-Phenotype (%) [2]: 0%
Population Mitochondria Different-Phenotype (%) [2]: 67% and 76%
Population Mitotic Cells (%) [2]: 61% and 42%
Population Normal (%) [2]: 90% and 94%
Population Pyknosed Nuclei (%) [2]: 13% and 12%
Population Tubulin-Different-Phenotype (%) [2]: 68% and 39%
Total Cell Count [2]: 475 and 382
Population Apoptotic (%) [3]: 21% and 59%
Population Fragmented Nuclei (%) [3]: 8% and 5%
Population Healthy Nuclei (%) [3]: 84% and 87%
Population Hoechst High Intensity Objects (%) [3]: 3% and 8%
Population Membrane Permeable-Phenotype (%) [3]: 0%
Population Mitochondria Different-Phenotype (%) [3]: 32% and 39%
Population Mitotic Cells (%) [3]: 78% and 40%
Population Normal (%) [3]: 96% and 91%
Population Pyknosed Nuclei (%) [3]: 7% and 6%
Population Tubulin-Different-Phenotype (%) [3]: 23% and 12%
Total Cell Count [3]: 517 and 428
Population Apoptotic (%) [4]: 52% and 36%
Population Fragmented Nuclei (%) [4]: 10% and 7%
Population Healthy Nuclei (%) [4]: 76% and 79%
Population Hoechst High Intensity Objects (%) [4]: 5%
Population Membrane Permeable-Phenotype (%) [4]: 0%
Population Mitochondria Different-Phenotype (%) [4]: 71% and 72%
Population Mitotic Cells (%) [4]: 47% and 63%
Population Normal (%) [4]: 94%
Population Pyknosed Nuclei (%) [4]: 13% and 12%
Population Tubulin-Different-Phenotype (%) [4]: 68% and 44%
Total Cell Count [4]: 520 and 492
Population Apoptotic (%) [5]: 27% and 38%
Population Fragmented Nuclei (%) [5]: 13% and 9%
Population Healthy Nuclei (%) [5]: 80% and 81%
Population Hoechst High Intensity Objects (%) [5]: 2% and 4%
Population Membrane Permeable-Phenotype (%) [5]: 0%
Population Mitochondria Different-Phenotype (%) [5]: 29% and 23%
Population Mitotic Cells (%) [5]: 72% and 61%
Population Normal (%) [5]: 97% and 95%
Population Pyknosed Nuclei (%) [5]: 6% and 8%
Population Tubulin-Different-Phenotype (%) [5]: 14% and 12%
Total Cell Count [5]: 743 and 574
Population Apoptotic (%) [6]: 44% and 56%
Population Fragmented Nuclei (%) [6]: 13% and 11%
Population Healthy Nuclei (%) [6]: 75% and 80%
Population Hoechst High Intensity Objects (%) [6]: 3% and 2%
Population Membrane Permeable-Phenotype (%) [6]: 0%
Population Mitochondria Different-Phenotype (%) [6]: 63% and 51%
Population Mitotic Cells (%) [6]: 55% and 43%
Population Normal (%) [6]: 96% and 97%
Population Pyknosed Nuclei (%) [6]: 11% and 7%
Population Tubulin-Different-Phenotype (%) [6]: 46% and 25%
Total Cell Count [6]: 713 and 669
